The values that follow come from ChEMBL document CHEMBL1121968, “Phospholipid-nucleoside conjugates. 3. Syntheses and preliminary biological evaluation of 1-beta-D-arabinofuranosylcytosine 5'-monophosphate-L-1,2-dipalmitin and selected 1-beta-D-arabinofuranosylcytosine 5-diphosphate-L-1,2-diacylglycerols” (1982).

Experiment [1] is filed under the species Mus musculus. The experiment is described as follows: Number of mice survived after 30 days. The experiment is classed as functional. In short, it runs like this: (§1)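 C3D2F1/J mice (groups of six, av wt 25 g) were inoculated ip with 1×10^6 L1210 lymphoid leukemia cells. Dosing started 24 h after implantation and continued daily through day 5. Read-outs were median survival time of treated versus controls (T/C, 24 controls), %ILS = (T/C − 1)×100, 30-day survivors, and weight change on day 8.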

Experiment [2] concerns Mus musculus. The experiment is described as follows: Percent increase in life span calculated as (T/C-1)X100 at a dose of 40 mg/kg/day X5. The experiment is classed as functional. The procedure, abridged: as §1
The subject of experiment [3] is Mus musculus. The experiment is described as follows: Percent increase in life span calculated as (T/C-1)X100 at a dose of 25 mg/kg/day X5. In kind it is functional. The procedure, abridged: as §1
Experiment [4] has as its system MPC-11. Description: In vitro antiproliferative activity was measured in mouse myeloma MPC-11 cell line. The experiment is classed as functional. Particulars: read-out: ED50 (the source's name).
For experiment [5], the system named is MPC-11. Description: In vitro lethal dose was measured in mouse myeloma MPC-11 cell line. In kind it is functional. To be noted: read-out: LD50 (the source's name).
Experiment [6] concerns Mus musculus. Description: Change in weight of mouse on day 8 was measured in L1210 lymphoid leukemia inoculated mice after ip administration at dose of 40 mg/kg/day X5. In kind it is functional. Particulars: route intraperitoneal. In short, it runs like this:
(§2)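 C3D2F1/J mice, groups of six, average weight 25 g, were inoculated ip with 1×10^6 L1210 lymphoid leukemia cells following NCI protocol. Dosing was ip, daily, starting 24 h after tumor implantation and continuing through day 5. Body-weight change in g/mouse was recorded on day 8. Pooled controls were 24 mice.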

Experiment [7] can be described thus: In vitro antiproliferative activity was measured in mouse L1210 lymphoid leukemia cell line. Particulars: read-out: ED50 (the source's name).
The subject of experiment [8] is Mus musculus. Description: Median survival time expressed as (T/C) was measured at dose of 25 mg/kg/day X5; 20.0/7.0.
In experiment [9] the test system is Mus musculus. The experiment is described as follows: Change in weight of mouse on day 8 was measured in L1210 lymphoid leukemia inoculated mice after ip administration at dose of 25 mg/kg/day X5. In kind it is functional. To be noted: route intraperitoneal. In short, it runs like this:
as §2

For experiment [10], the system named is Mus musculus. Description: Median survival time expressed as (T/C) was measured at dose of 40 mg/kg/day X5; 24.5/8.5. The experiment is classed as functional. In short, it runs like this:
as §1

For experiment [11], the system named is Mus musculus. The experiment is described as follows: Median survival time expressed as (T/C) was measured at dose of 20 mg/kg/day X5; 18.0/7.5. The experiment is classed as functional. The procedure, abridged:
as §1

Experiment [12] has as its system Mus musculus. Description: Median survival time expressed as (T/C) was measured at dose of 40 mg/kg/day X5; 20.0/7.5. The experiment is classed as functional. In short, it runs like this: as §1
Experiment [13] relates to Mus musculus. Description: Change in weight of mouse on day 8 was measured in L1210 lymphoid leukemia inoculated mice after ip administration at dose of 20 mg/kg/day X5. The experiment is classed as functional. Particulars: route intraperitoneal. In short, it runs like this:
as §2

The subject of experiment [14] is Mus musculus. The experiment is described as follows: Change in weight of mouse on day 8 was measured in L1210 lymphoid leukemia inoculated mice after ip administration at dose of 10 mg/kg/day *5. The experiment is classed as functional. To be noted: route intraperitoneal. The procedure, abridged: as §2
For experiment [15], the system named is Mus musculus. Description: Median survival time expressed as (T/C) was measured at dose of 10 mg/kg/day *5; 15.0/7.5. The experiment is classed as functional. The procedure, abridged:
as §1

The subject of experiment [16] is Mus musculus. Description: Percent increase in life span calculated as (T/C-1)X100 at a dose of 20 mg/kg/day X5. In kind it is functional. The procedure, abridged:
as §1

The test system of experiment [17] is Mus musculus. The experiment is described as follows: Percent increase in life span calculated as (T/C-1)X100 at a dose of 10 mg/kg/day *5. The experiment is classed as functional. The procedure, abridged: as §1
In experiment [18] the test system is Mus musculus. The experiment is described as follows: Median survival time expressed as (T/C) was measured at dose of 10 mg/kg/day *5. The experiment is classed as functional. The procedure, abridged: as §1
The test system of experiment [19] is Mus musculus. The experiment is described as follows: Median survival time expressed as (T/C) was measured at dose of 40 mg/kg/day X5. In kind it is functional. In short, it runs like this:
as §1

For experiment [20], the system named is Mus musculus. Description: Median survival time expressed as (T/C) was measured at dose of 20 mg/kg/day X5. The experiment is classed as functional. The procedure, abridged: as §1
For experiment [21], the system named is Mus musculus. The experiment is described as follows: Change in weight of mouse on day 8 was measured in L1210 lymphoid leukemia inoculated mice after ip administration at dose of 60 mg/kg/day X5. The experiment is classed as functional. Particulars: route intraperitoneal. The procedure, abridged: as §2
Experiment [22] relates to Mus musculus. Description: Percent increase in life span calculated as (T/C-1)X100 at a dose of 60 mg/kg/day X5. In kind it is functional. In short, it runs like this: as §1
For experiment [23], the system named is Mus musculus. Description: Median survival time expressed as (T/C) was measured at dose of 10 mg/kg/day *5; 14.0/7.5. The experiment is classed as functional. The procedure, abridged: as §1
Experiment [24] deals with Mus musculus. The experiment is described as follows: Median survival time expressed as (T/C) was measured at dose of 60 mg/kg/day x5; 8.5/8.0. The experiment is classed as functional. In short, it runs like this:
as §1

Experiment [25] deals with Mus musculus. The experiment is described as follows: Median survival time expressed as (T/C) was measured at dose of 40 mg/kg/day X5; 19.0/7.5. The experiment is classed as functional. The procedure, abridged:
as §1

The test system of experiment [26] is Mus musculus. The experiment is described as follows: Median survival time expressed as (T/C) was measured at dose of 50 mg/kg/day *5; 14.0/8.0.
Experiment [27] concerns Mus musculus. The experiment is described as follows: Change in weight of mouse on day 8 was measured in L1210 lymphoid leukemia inoculated mice after ip administration at dose of 50 mg/kg/day X5. The experiment is classed as functional. To be noted: route intraperitoneal. The procedure, abridged: as §2

As to `CCCCCCCCCCCCCCCC(=O)OC[C@H](COP(=O)(O)OP(=O)(O)OC[C@H]1O[C@@H](n2ccc(N)nc2=O)[C@@H](O)[C@@H]1O)OC(=O)CCCCCCCCCCCCCCC`, the Survivors in the experiment filed under Mus musculus [1] is on record as 1. Also, the ILS at 40 mg/kg/day with Mus musculus [2] was 188%. For the same molecule, the increase in lifespan (ILS) at 25 mg/kg/day in the experiment with Mus musculus [3] was 186%. In addition, the EC50 in the experiment on MPC-11 [4] is 65 µM; in experiment [7], 9.6 µM. Moreover, in the experiment on MPC-11 [5], the CC50 worked out at 68.5 µM. Also, the Weight change is on record as -1.8 g mouse-1 in the experiment on Mus musculus [6] and 1.57 g mouse-1 in the experiment on Mus musculus [9]. Besides, the T/C with Mus musculus [8] is 20 days; in the experiment on Mus musculus [10], 24.5 days.

In the experiment listed under Mus musculus [1], `CCCCCCCCCCCCCCCCCC(=O)OC[C@H](COP(=O)(O)OP(=O)(O)OC[C@H]1O[C@@H](n2ccc(N)nc2=O)[C@@H](O)[C@@H]1O)OC(=O)CCCCCCCCCCCCCCCCC` came in with a Survivors of 0. Besides, the increase in life span (ILS) at 40 mg/kg/day in the experiment with Mus musculus [2] was 167%. Also, the EC50 in the experiment with MPC-11 [4] came out at 195 µM; in [7], 20 µM. The figures for the T/C with Mus musculus [11], in the experiment with Mus musculus [12] and in the experiment on Mus musculus [15] were 18 days, 20 days and 15 days, respectively. In addition, the CC50 in the experiment with MPC-11 [5] stood at 164 µM. Moreover, the Weight change is on record as -0.4 g mouse-1 in the experiment on Mus musculus [6], 1.1 g mouse-1 in the experiment on Mus musculus [13] and 1.2 g mouse-1 in the experiment on Mus musculus [14]. Further, the ILS at 20 mg/kg/day in the experiment on Mus musculus [16] was 140%. In addition, in the experiment on Mus musculus [17], the ILS at 10 mg/kg/day was 100%.

In turn, `Nc1ccn([C@@H]2O[C@H](CO)[C@@H](O)[C@@H]2O)c(=O)n1` [CYTARABINE] yielded a Survivors in the experiment filed under Mus musculus [1] of 0. Further, the ILS at 40 mg/kg/day in the experiment with Mus musculus [2] was 65%. The T/C with Mus musculus [18] worked out at 13 days; in the experiment with Mus musculus [19] it was 14 days; in the experiment on Mus musculus [20] it was 14 days. Besides, the EC50 with MPC-11 [4] turned out to be 0.99 µM; in experiment [7], 0.1 µM. In the experiment with MPC-11 [5], the CC50 came out at 1.91 µM. Moreover, the Weight change in the experiment with Mus musculus [6] is listed as 0.6 g mouse-1; in the experiment with Mus musculus [13], 0.5 g mouse-1; in the experiment on Mus musculus [14] it was 0.8 g mouse-1. Moreover, the ILS at 20 mg/kg/day in the experiment on Mus musculus [16] was 65%. The ILS at 10 mg/kg/day in the experiment on Mus musculus [17] is 53%.

In the case of `CCCCCCCCCCCCCC(=O)OC[C@H](COP(=O)(O)OP(=O)(O)OC[C@H]1O[C@@H](n2ccc(N)nc2=O)[C@@H](O)[C@@H]1O)OC(=O)CCCCCCCCCCCCC`, in the experiment listed under Mus musculus [1], the Survivors is reported as 0. Also, the ILS at 40 mg/kg/day in the experiment on Mus musculus [2] is 153%. The Weight change is -4.6 g mouse-1 in the experiment with Mus musculus [21], 0.1 g mouse-1 in the experiment on Mus musculus [6], 1.15 g mouse-1 with Mus musculus [13] and 1.8 g mouse-1 in the experiment on Mus musculus [14]. The EC50 turned out to be 15 µM in the experiment on MPC-11 [4] and 16 µM in experiment [7]. The T/C stood at 18 days in the experiment with Mus musculus [11], 14 days in the experiment on Mus musculus [23], 8.5 days in the experiment with Mus musculus [24] and 19 days in the experiment on Mus musculus [25]. In the experiment on MPC-11 [5], the CC50 was found to be 15.2 µM. In addition, the ILS at 60 mg/kg/day in the experiment on Mus musculus [22] is 6%. For the same molecule, the ILS at 20 mg/kg/day in the experiment on Mus musculus [16] is 140%. In the experiment on Mus musculus [17], the ILS at 10 mg/kg/day is 87%.

Consider `CCCCCCCCCCCCCCCC(=O)OC[C@H](COP(=O)(O)OC[C@H]1O[C@@H](n2ccc(N)nc2=O)[C@@H](O)[C@@H]1O)OC(=O)CCCCCCCCCCCCCCC`, for which, in the experiment filed under Mus musculus [1], the Survivors amounted to 0. For the same molecule, the T/C with Mus musculus [26] is 14 days. Further, the EC50 in [7] worked out at 13.4 µM. This molecule came in with a Weight change in the experiment with Mus musculus [27] of 1.7 g mouse-1.

Usually ILS stands for the gain in survival time of treated over control animals, in per cent.
